# From ChEMBL document CHEMBL1156003, “A strategy of employing aminoheterocycles as amide mimics to identify novel, potent and bioavailable soluble epoxide hydrolase inhibitors” (Bioorg Med Chem Lett, 2009)
# pIC50: −log10 of the molar value.
# Columns and labels:
# [1] = target: T1, Bifunctional epoxide hydrolase 2 (Homo sapiens, UniProt P34913); test: Inhibition of human sEH
# T1 sequence (P34913 whole entry): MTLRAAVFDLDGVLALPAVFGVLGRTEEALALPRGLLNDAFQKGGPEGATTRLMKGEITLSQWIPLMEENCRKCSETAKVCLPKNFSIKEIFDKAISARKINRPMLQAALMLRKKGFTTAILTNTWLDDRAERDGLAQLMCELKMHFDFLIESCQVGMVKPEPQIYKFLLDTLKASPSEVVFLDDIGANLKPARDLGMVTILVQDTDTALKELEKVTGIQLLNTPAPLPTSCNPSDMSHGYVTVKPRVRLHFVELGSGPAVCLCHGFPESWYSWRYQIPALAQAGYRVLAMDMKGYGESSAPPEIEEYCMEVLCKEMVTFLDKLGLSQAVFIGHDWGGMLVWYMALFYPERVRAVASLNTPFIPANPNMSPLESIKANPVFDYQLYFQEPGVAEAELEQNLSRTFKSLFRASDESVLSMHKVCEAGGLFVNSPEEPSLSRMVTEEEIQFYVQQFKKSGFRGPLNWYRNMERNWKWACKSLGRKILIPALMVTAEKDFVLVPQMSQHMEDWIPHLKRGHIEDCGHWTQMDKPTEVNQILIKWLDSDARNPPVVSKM
# Method in brief: (§1)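 Human and rat sEH enzyme inhibition; values from one or two experiments, each in triplicate, within 20% deviation on repeat.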
# [2] = target: T2, Bifunctional epoxide hydrolase 2 (Rattus norvegicus, UniProt P80299); test: Inhibition of rat sEH; method in brief: as §1
# T2 sequence (P80299 whole entry): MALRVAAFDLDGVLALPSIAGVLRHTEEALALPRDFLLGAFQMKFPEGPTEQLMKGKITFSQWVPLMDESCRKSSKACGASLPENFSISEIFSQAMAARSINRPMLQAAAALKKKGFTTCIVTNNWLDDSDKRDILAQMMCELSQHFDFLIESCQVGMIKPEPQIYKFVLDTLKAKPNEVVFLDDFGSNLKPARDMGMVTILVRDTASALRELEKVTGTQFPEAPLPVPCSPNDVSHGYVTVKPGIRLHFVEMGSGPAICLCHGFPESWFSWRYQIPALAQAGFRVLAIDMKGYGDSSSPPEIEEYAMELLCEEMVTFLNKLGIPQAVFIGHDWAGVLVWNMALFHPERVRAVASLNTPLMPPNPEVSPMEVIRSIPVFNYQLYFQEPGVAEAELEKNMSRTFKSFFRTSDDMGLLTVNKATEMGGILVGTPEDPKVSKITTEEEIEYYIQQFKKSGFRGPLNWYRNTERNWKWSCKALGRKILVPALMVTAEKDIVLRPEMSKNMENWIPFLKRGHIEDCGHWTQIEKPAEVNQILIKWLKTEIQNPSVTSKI
# [3] = Oral bioavailability in rat at 2 mg/kg; assay type: ADME, organism-based; conditions: in vivo
# Method in brief: (§2)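 Rat PK: dosed at 1 mg/mL in ethanol/PEG/water (20:40:40); IV 1 mg/kg (n = 2), PO 2 mg/kg (n = 3). Blood levels measured by LC/MS/MS after acetonitrile protein precipitation.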
# [4] = Clearance in rat at 1 mg/kg, iv and 2 mg/kg, po; assay type: ADME, organism-based; conditions: in vivo; method in brief: as §2
# [5] = Volume of distribution at steady state in rat at 1 mg/kg, iv and 2 mg/kg, po; assay type: ADME, organism-based; conditions: in vivo, read-out: Vdss; method in brief: as §2
# [6] = Half life at steady state in rat at 1 mg/kg, iv and 2 mg/kg, po; assay type: ADME, organism-based; conditions: in vivo; method in brief: as §2
# [7] = target: T1, Bifunctional epoxide hydrolase 2; test: Inhibition of human sEH assessed as DHET production in presence of 10% human serum
# Plasma [8] = test: Fraction unbound in rat plasma at 0.2 to 25 uM; assay type: ADME, cell-free; conditions: in the assay text read “0.5 to 25 uM” for “0.2 to 25 uM”
# Method in brief: (§3)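 Free fraction measured with radiolabeled compound in human and rat plasma, compound at 0.5–25 μM.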
# Plasma [9] = test: Fraction unbound in human plasma at 0.2 to 25 uM; assay type: ADME, cell-free; conditions: in the assay text read “0.5 to 25 uM” for “0.2 to 25 uM”; method in brief: as §3
Compound,pIC50 [1],pIC50 [2],other results
FC(F)(F)c1ccc(Nc2noc3cc(-c4cccc5cnccc45)ccc23)cc1,7.72,7.52,–
c1ccc(CNc2ccc(-c3ccccc3)cn2)cc1,< 5.00,–,–
c1ccc2c(Nc3noc4ccccc34)cccc2c1,6.08,5.34,–
FC(F)(F)c1ccc(Nc2noc3cc(-c4cccnc4)ccc23)cc1,7.64,7.70,–
FC(F)(F)c1ccc(Nc2noc3c(-c4ccc5[nH]ccc5c4)cccc23)cc1,8.10,7.39,–
FC(F)(F)c1ccc(Nc2noc3cccnc23)cc1,5.96,–,–
FC(F)(F)c1ccc(Nc2noc3c(-c4ccccc4C(F)(F)F)cccc23)cc1,8.40,7.10,–
c1ccc(CNc2cnc(-c3ccccc3)cn2)cc1,< 5.00,–,–
c1ccc(CNc2nc3ccccc3s2)cc1,< 5.00,–,–
Cc1cccnc1-c1ccc2c(Nc3ccc(C(F)(F)F)cc3)noc2c1,7.15,6.54,–
FC(F)(F)c1ccc(Nc2noc3c(C(F)(F)F)cccc23)cc1,8.40,6.90,bioavailability [3]: 98%; clearance [4]: 30 mL/min/kg; Vd [5]: 7 L/kg; half-life [6]: 5.9 h; pIC50 [7]: 5.92; Fu (Plasma [8]): 0.9%; Fu (Plasma [9]): 0.7%
FC(F)(F)c1ccc(Nc2noc3cc(-c4ccccc4C(F)(F)F)ccc23)cc1,8.10,7.15,–
FC(F)(F)c1ccc(CNc2noc3ccccc23)cc1,5.92,–,–
FC(F)(F)c1ccc(Nc2cc(-c3ccccc3)on2)cc1,< 5.00,–,–
FC(F)(F)c1ccc(Nc2noc3cc(-c4cccc(C(F)(F)F)c4)ccc23)cc1,6.33,6.24,–
FC(F)(F)c1ccc(Nc2noc3cnccc23)cc1,7.51,–,–
c1ccc(Cc2nnc(Nc3ccccc3)o2)cc1,< 5.00,–,–
FC(F)(F)Oc1ccccc1Nc1noc2ccccc12,5.28,–,–
FC(F)(F)c1cccc(CNc2cc(-c3ccccc3)ncn2)c1,< 5.00,–,–
FC(F)(F)c1ccc(Nc2noc3cc(-c4ccc5[nH]ccc5c4)ccc23)cc1,7.15,7.11,–
FC(F)(F)c1ccc(Nc2noc3c(-c4cccc(C(F)(F)F)c4)cccc23)cc1,8.00,6.89,–
FC(F)(F)c1ccc(Nc2noc3c(C(F)(F)F)cccc23)nc1,< 5.00,< 5.00,–
c1ccc(CNc2cnc3ccccc3n2)cc1,< 5.00,–,–

Compound,pIC50 [1],pIC50 [2],other results
FC(F)(F)c1ccc(Nc2nsc3ccccc23)cc1,5.60,–,–
FC(F)(F)c1ccc(CNc2cc(-c3ccccc3)on2)cc1,5.33,–,–
FC(F)(F)c1ccc(Nc2noc3ccncc23)cc1,6.47,–,–
c1ccc(CNc2nnc(Cc3ccccc3)o2)cc1,< 5.00,–,–
FC(F)(F)c1ccc(Nc2noc3cc(C(F)(F)F)ccc23)cc1,7.74,–,–
Fc1ccccc1-c1ccc2c(Nc3ccc(C(F)(F)F)cc3)noc2c1,7.04,7.26,–
FC(F)(F)c1nnc(Nc2ccccc2)o1,5.70,–,–
c1ccc(-c2cccc(Nc3noc4ccccc34)c2)cc1,6.02,–,–
FC(F)(F)Oc1cccc(Nc2noc3ccccc23)c1,6.80,6.80,–
c1ccc(CNc2nc3ccccc3o2)cc1,< 5.00,–,–
FC(F)(F)c1ccc(Nc2noc3c(C(F)(F)F)nccc23)cc1,7.72,6.52,–
FC(F)(F)c1ccc(Nc2noc3ccccc23)cc1,7.60,7.12,–
FC(F)(F)c1ccc(Nc2noc3cc(-c4ccncc4)ccc23)cc1,7.24,7.72,–
FC(F)(F)c1ccc(Nc2noc3c(C(F)(F)F)cccc23)cn1,7.13,5.47,–
c1ccc(CNc2cc(-c3ccccc3)ccn2)cc1,< 5.00,–,–
FC(F)(F)c1ccc(Nc2noc3ccc(C(F)(F)F)cc23)cc1,7.40,5.82,–
FC(F)(F)c1ccc(Nc2noc3ncccc23)cc1,7.57,–,–
FC(F)(F)Oc1ccc(Nc2noc3ccccc23)cc1,7.22,6.77,–
FC(F)(F)c1ccc(Nc2n[nH]c3ccccc23)cc1,< 5.00,–,–
c1ccc2cc(Nc3noc4ccccc34)ccc2c1,5.92,–,–
c1ccc(-c2ccc(Nc3noc4ccccc34)cc2)cc1,6.77,6.13,–
c1ccc(CNc2nnc(-c3ccccc3)o2)cc1,< 5.00,–,–
FC(F)(F)c1ccccc1Nc1noc2ccccc12,6.02,–,–
